Measured values taken from paper PMC9136973 (ACS Central Science, 2022).
In brackets after ≈: the same amount, converted by molar mass.

How the values were obtained:
[1] = tested on: MOLT-4 cells; assay: Xenotransplantation in zebrafish embryos; assay type: in vivo; settings: 500 nM, 48 h
In short: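 Wild-type TE zebrafish embryos at 32 hpf each received ~1 nL (~200) CFDA SE-labeled MOLT-4 cells into the perivitelline space, then 1 h at 28 °C. Well-engrafted embryos were treated with test compound (500 nM) or DMSO for 48 h at 35 °C, with development monitored. Embryos were dissociated through a 40 μm strainer and labeled cells quantified by flow cytometry. Fold change was taken against the DMSO-group mean.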

[2] = tested on: Hsp70, Hsp40, and Hsp27; assay: Immunoblot of heat shock response proteins in K562 cells; assay type: cell-based, human; settings: 48 h, cytotoxic concentration
[3] = Aqueous thermodynamic solubility; assay type: physicochemical; settings: phosphate-buffered saline, pH 7.4
[4] = target: recombinant Hsp90α CTD protein (Homo sapiens, UniProt P07900); assay: Cell-free thermal shift assay; assay type: binding; settings: 100 µM
In short: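 Recombinant human Hsp90α CTD (residues 563–732, 5 μM) was mixed with test compound in 1× PBS, pH 7.5, and incubated for 2 h. SYPRO orange (6×) was added and samples were heated with increasing temperature up to 95 °C. Tm was compared with the DMSO vehicle control.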

Sequence of recombinant Hsp90α CTD protein (P07900 563-732): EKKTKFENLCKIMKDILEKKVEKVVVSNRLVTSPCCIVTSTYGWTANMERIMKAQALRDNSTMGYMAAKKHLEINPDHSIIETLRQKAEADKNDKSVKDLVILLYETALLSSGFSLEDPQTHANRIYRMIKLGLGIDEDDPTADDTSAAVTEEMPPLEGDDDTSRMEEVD

CCNC(=O)c1noc(-c2cc(C(C)C)c(O)cc2O)c1-c1ccc(CN2CCOCC2)cc1 [AUY922]
toxicity on the development of xenotransplanted embryos [1]: No toxicity
number of transplanted MOLT4 cells vs DMSO-treated group ([1]; flow cytometry): significantly reduced
induction of heat shock response (expression of Hsp70, Hsp40, Hsp27) [2]: led to HSR induction

Cc1nccn1CC1CCc2c(c3ccccc3n2C)C1=O (centres unmarked) [Ondansetron]
solubility thermodynamic [3]: 95 µM (≈ 27.9 µg/mL)

CO[C@H]1[C@H](OC(=O)c2ccc(C)[nH]2)[C@H](O)[C@@H](Oc2ccc3c(O)c(NC(=O)c4c[nH]c(C(=O)Nc5c(O)c6ccc(O[C@H]7OC(C)(C)[C@@H](OC)[C@H](OC(=O)c8ccc(C)[nH]8)[C@@H]7O)c(C)c6oc5=O)c4C)c(=O)oc3c2C)OC1(C)C [coumermycin A1]
effect on thermal stability of Hsp90α CTD protein [4]: stabilized
